Results as given in ChEMBL document CHEMBL4038284, “Synthesis of novel quinoline-based 4,5-dihydro-1H-pyrazoles as potential anticancer, antifungal, antibacterial and antiprotozoal agents” (Eur J Med Chem, 2017).
Converted amounts (≈) assume the structure as drawn.

Key:
Klebsiella pneumoniae [1] = assay: Antibacterial activity against ESBL positive Klebsiella pneumoniae ATCC 700603 after 24 hrs by resazurin dye based microdilution assay; type: functional; details: Klebsiella pneumoniae, 700603, 24 h
In short: (§1)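 MIC taken as the lowest concentration giving visible inhibition and/or by resazurin (1 mg/mL). Gentamicin was the control. Run in duplicate, repeated at least three times.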

Klebsiella pneumoniae [2] = assay: Antibacterial activity against carbapenemase positive Klebsiella pneumoniae BAA 1705 after 24 hrs by resazurin dye based microdilution assay; type: functional; details: BAA 1705, 24 h; in short: as §1
Leishmania panamensis = assay: Antileshmanial activity against EpiR/GFP fused Leishmania panamensis MHOM/CO/87/UA140 intracellular amastigotes infected in human […] cells after 72 hrs by flow cytometric method; type: functional, cell-based; details: MHOM/CO/87/UA140, 72 h
In short: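 PMA-treated U-937 cells (3 × 10^5 cells/mL) infected with stationary-phase GFP L. panamensis promastigotes (15:1), 3 h at 34 °C, then washed. After 24 h, compounds added at 50, 12.5, 3.125 and 0.78 µg/mL for 72 h at 37 °C. EC50 by Probit; triplicate, two experiments.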

Candida albicans [3] = assay: Antifungal activity against Candida albicans ATCC 10231 incubated for 48 hrs under dark condition by broth microdilution method; type: functional; details: ATCC 10231, 48 h
In short: (§2)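 CLSI M27-A3 broth microdilution in RPMI-1640, DMSO ≤1%, compounds at 250-0.98 µg/mL final. Inoculum 1-5 × 10^3 CFU/mL. Incubated 48 h at 30 °C in a moist dark chamber, read at OD405. MIC80 and MIC50 taken from % inhibition dose-response curves (mean ± SEM, triplicate). Amphotericin B was the positive control.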

Cryptococcus neoformans [4] = assay: Antifungal activity against Cryptococcus neoformans ATCC 32264 incubated for 48 hrs under dark condition by broth microdilution method; type: functional; details: ATCC 32264, 48 h; in short: as §2
Candida albicans [5] = assay: Growth inhibition of Candida albicans ATCC 10231 at 250 ug/ml incubated for 48 hrs under dark condition by broth microdilution method relative to control; type: functional; details: ATCC 10231, 48 h, read-out: GI
In short: (§3)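 CLSI M27-A3 broth microdilution in RPMI-1640, DMSO ≤1%. Inoculum 1-5 × 10^3 CFU/mL. Incubated 48 h at 30 °C, dark. % inhibition = 100 − (OD405 test − sterility control)/(OD405 growth control − sterility control), with growth and sterility control wells. Triplicate.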

Candida albicans [6] = assay: Growth inhibition of Candida albicans ATCC 10231 at 125 ug/ml incubated for 48 hrs under dark condition by broth microdilution method relative to control; type: functional; details: ATCC 10231, 48 h, read-out: GI; in short: as §3
Candida albicans [7] = assay: Growth inhibition of Candida albicans ATCC 10231 at 62.5 ug/ml incubated for 48 hrs under dark condition by broth microdilution method relative to control; type: functional; details: ATCC 10231, 48 h, read-out: GI; in short: as §3
Candida albicans [8] = assay: Growth inhibition of Candida albicans ATCC 10231 at 31.25 ug/ml incubated for 48 hrs under dark condition by broth microdilution method relative to control; type: functional; details: ATCC 10231, 48 h, read-out: GI; in short: as §3
Candida albicans [9] = assay: Growth inhibition of Candida albicans ATCC 10231 at 15.62 ug/ml incubated for 48 hrs under dark condition by broth microdilution method relative to control; type: functional; details: ATCC 10231, 48 h, read-out: GI; in short: as §3
Candida albicans [10] = assay: Growth inhibition of Candida albicans ATCC 10231 at 7.8 ug/ml incubated for 48 hrs under dark condition by broth microdilution method relative to control; type: functional; details: ATCC 10231, 48 h, read-out: GI; in short: as §3
Candida albicans [11] = assay: Growth inhibition of Candida albicans ATCC 10231 at 3.4 ug/ml incubated for 48 hrs under dark condition by broth microdilution method relative to control; type: functional; details: ATCC 10231, 48 h, read-out: GI
Cryptococcus neoformans [12] = assay: Growth inhibition of Cryptococcus neoformans ATCC 32264 at 250 ug/ml incubated for 48 hrs under dark condition by broth microdilution method relative to control; type: functional; details: ATCC 32264, 48 h, read-out: GI; in short: as §3
Cryptococcus neoformans [13] = assay: Growth inhibition of Cryptococcus neoformans ATCC 32264 at 125 ug/ml incubated for 48 hrs under dark condition by broth microdilution method relative to control; type: functional; details: ATCC 32264, 48 h, read-out: GI; in short: as §3
Cryptococcus neoformans [14] = assay: Growth inhibition of Cryptococcus neoformans ATCC 32264 at 62.5 ug/ml incubated for 48 hrs under dark condition by broth microdilution method relative to control; type: functional; details: ATCC 32264, 48 h, read-out: GI; in short: as §3
Cryptococcus neoformans [15] = assay: Growth inhibition of Cryptococcus neoformans ATCC 32264 at 31.25 ug/ml incubated for 48 hrs under dark condition by broth microdilution method relative to control; type: functional; details: ATCC 32264, 48 h, read-out: GI; in short: as §3
Cryptococcus neoformans [16] = assay: Growth inhibition of Cryptococcus neoformans ATCC 32264 at 15.62 ug/ml incubated for 48 hrs under dark condition by broth microdilution method relative to control; type: functional; details: ATCC 32264, 48 h, read-out: GI; in short: as §3
Cryptococcus neoformans [17] = assay: Growth inhibition of Cryptococcus neoformans ATCC 32264 at 7.8 ug/ml incubated for 48 hrs under dark condition by broth microdilution method relative to control; type: functional; details: ATCC 32264, 48 h, read-out: GI; in short: as §3
Cryptococcus neoformans [18] = assay: Growth inhibition of Cryptococcus neoformans ATCC 32264 at 3.4 ug/ml incubated for 48 hrs under dark condition by broth microdilution method relative to control; type: functional; details: ATCC 32264, 48 h, read-out: GI
Staphylococcus aureus [19] = assay: Antibacterial activity against methicillin-sensitive Staphylococcus aureus ATCC 25923 after 24 hrs by resazurin dye based microdilution assay; type: functional; details: ATCC 25923, 24 h; in short: as §1
Staphylococcus aureus [20] = assay: Antibacterial activity against methicillin-resistant Staphylococcus aureus ATCC 43300 after 24 hrs by resazurin dye based microdilution assay; type: functional; details: ATCC 43300, 24 h
In short: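 Broth microdilution in Mueller Hinton broth, inoculum 5 × 10^5 – 8 × 10^5. Compound stocks diluted in MHB with 5% DMSO and 0.1% Tween 80. Incubation 24 h at 35-37 °C. MIC is the lowest concentration with visible growth inhibition and/or by resazurin (1 mg/mL) read-out. Gentamicin as control. Run in duplicate, replicated at least three times.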

Staphylococcus aureus [21] = assay: Antibacterial activity against vancomycin-intermediate Staphylococcus aureus after 24 hrs by resazurin dye based microdilution assay; type: functional; in short: as §1
Escherichia coli = assay: Antibacterial activity against Escherichia coli ATCC 25922 after 24 hrs by resazurin dye based microdilution assay; type: functional; details: ATCC 25922, 24 h; in short: as §1
Pseudomonas aeruginosa = assay: Antibacterial activity against Pseudomonas aeruginosa ATCC 27853 after 24 hrs by resazurin dye based microdilution assay; type: functional; details: ATCC 27853, 24 h; in short: as §1
Neisseria gonorrhoeae = assay: Antibacterial activity against beta lactamase positive Neisseria gonorrhoeae ATCC 31426 by oxidase test; type: functional
In short: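 Agar dilution MIC on GC agar with 1% isovitalex containing increasing compound concentrations. Plates inoculated with about 1×10^4 CFU (5 µL). MIC is the lowest concentration that inhibited growth, with growth confirmed by oxidase test. Run in duplicate, repeated at least three times.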

Plasmodium falciparum = assay: Antiplasmodial activity against chloroquine-sensitive Plasmodium falciparum 3D7 assessed as reduction in parasitic LDH activity after 48 hrs by Malstat reagent based […] method; type: functional; details: 3D7, 48 h
In short: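 Unsynchronized P. falciparum 3D7 at 0.5% parasitemia and 1% hematocrit in RPMI with 3% Albumax II. Exposed to 100, 25, 6.25 and 1.56 µg/mL for 48 h at 37 °C under 90% N2/5% CO2/5% O2. After three freeze-thaw cycles, LDH measured with Malstat and NBT/PES, 1 h in the dark, read at 650 nm. IC50 by Probit; triplicate, ≥2 experiments.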

U-937 = assay: Cytotoxicity against human U937 cells after 72 hrs by MTT assay; type: cell-based; details: u-937, 72 h
In short: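 Exponentially growing U-937 at 1 × 10^5 cells/mL in RPMI-1640 with 10% FBS were exposed to 200, 50, 12.5 and 3.125 µg/mL for 72 h at 37 °C, 5% CO2. MTT for 3 h, stopped with isopropanol/SDS, formazan read at 570 nm, blank-corrected. LC50 by Probit from % viability against untreated cells. Triplicate, at least two independent experiments.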

Trypanosoma cruzi = assay: Antitrypanosomal activity against Trypanosoma cruzi Tulahuen intracellular amastigote harboring LacZ infected in human U937 cells after 72 hrs by CPRG/Nonidet reagent based spectrophotometric method; type: functional, cell-based; details: U-937, 72 h
In short: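 U-937 cells at 2.5 × 10^5 cells/mL in RPMI-1640 with 10% serum and 0.1 µg/mL PMA were infected with β-galactosidase-transfected Tulahuen epimastigotes at 5 parasites per cell. Infected cells were exposed to 50, 12.5, 3.125 and 0.78 µg/mL for 72 h. CPRG (100 uM) and 0.1% Nonidet P-40 were added for 3 h, read at 570 nm. EC50 by Probit. Triplicate, at least two experiments; benznidazole as reference.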

| Compound | MIC (Klebsiella pneumoniae [1]) [mg/L] | MIC (Klebsiella pneumoniae [2]) [mg/L] | EC50 (Leishmania panamensis) [mg/L] | MIC50 (Candida albicans [3]) [mg/L] | MIC80 (Candida albicans [3]) [mg/L] | MIC50 (Cryptococcus neoformans [4]) [mg/L] | MIC80 (Cryptococcus neoformans [4]) [mg/L] | inhibition of growth at 250 µg/mL (Candida albicans [5]) [%] | inhibition of growth at 125 µg/mL (Candida albicans [6]) [%] | inhibition of growth at 62.5 µg/mL (Candida albicans [7]) [%] | inhibition of growth at 31.25 µg/mL (Candida albicans [8]) [%] | inhibition of growth at 15.62 µg/mL (Candida albicans [9]) [%] | inhibition of growth at 7.8 µg/mL (Candida albicans [10]) [%] | inhibition of growth at 3.4 µg/mL (Candida albicans [11]) [%] | inhibition of growth at 250 µg/mL (Cryptococcus neoformans [12]) [%] | inhibition of growth at 125 µg/mL (Cryptococcus neoformans [13]) [%] | inhibition of growth at 62.5 µg/mL (Cryptococcus neoformans [14]) [%] | inhibition of growth at 31.25 µg/mL (Cryptococcus neoformans [15]) [%] | inhibition of growth at 15.62 µg/mL (Cryptococcus neoformans [16]) [%] | inhibition of growth at 7.8 µg/mL (Cryptococcus neoformans [17]) [%] | further results |
| --- | --- | --- | --- | --- | --- | --- | --- | --- | --- | --- | --- | --- | --- | --- | --- | --- | --- | --- | --- | --- | --- |
| CC(=O)N1N=C(c2ccccc2)CC1c1cccc(Nc2ccnc3cc(Cl)ccc23)c1 (stereo not given) | > 1000 | > 1000 | 3.67 (≈ 8.32 µM) | 250 (≈ 567 µM) | ≥ 250 | 250 (≈ 567 µM) | ≥ 250 | 53.3 | 27.5 | 23.1 | 21.2 | 19.8 | 10.5 | 5.28 | 69.2 | 41.9 | 12.8 | 12.3 | 12.2 | 8.77 | inhibition of growth at 3.4 µg/mL (Cryptococcus neoformans [18]): 0%; MIC (Staphylococcus aureus [19]): > 1000 mg/L; MIC (Staphylococcus aureus [20]): > 1000 mg/L; MIC (Staphylococcus aureus [21]): > 1000 mg/L; MIC (Escherichia coli): > 1000 mg/L; MIC (Pseudomonas aeruginosa): > 1000 mg/L; MIC (Neisseria gonorrhoeae): > 1000 mg/L; EC50 (Plasmodium falciparum): 12.7 mg/L (≈ 28.7 µM); LC50 (U-937): 5.8 mg/L (≈ 13.2 µM); EC50 (Trypanosoma cruzi): 4.26 mg/L (≈ 9.66 µM) |
| CC(=O)N1N=C(c2ccc(C)cc2)CC1c1cccc(Nc2ccnc3cc(Cl)ccc23)c1 (stereo not given) | > 1000 | > 1000 | 1.55 (≈ 3.41 µM) | 250 (≈ 549 µM) | ≥ 250 | 125 (≈ 275 µM) | 250 (≈ 549 µM) | 67.8 | 46.2 | 35.9 | 32.2 | 31.4 | 20.6 | 15.9 | 100 | 54.7 | 42.9 | 33.7 | 29.6 | 29.2 | inhibition of growth at 3.4 µg/mL (Cryptococcus neoformans [18]): 13.2%; MIC (Staphylococcus aureus [19]): > 1000 mg/L; MIC (Staphylococcus aureus [20]): > 1000 mg/L; MIC (Staphylococcus aureus [21]): > 1000 mg/L; MIC (Escherichia coli): > 1000 mg/L; MIC (Pseudomonas aeruginosa): > 1000 mg/L; MIC (Neisseria gonorrhoeae): > 1000 mg/L; EC50 (Plasmodium falciparum): 17.5 mg/L (≈ 38.5 µM); LC50 (U-937): 4.4 mg/L (≈ 9.67 µM); EC50 (Trypanosoma cruzi): 1.62 mg/L (≈ 3.56 µM) |
